Values after ≈ are worked out from the molar mass of the structure shown.
Legend:
[1] = Selectivity index, ratio of CC50 for human TZM-bl cells to EC50 for R5 tropic Human immunodeficiency virus 1 subtype B-ADA5; type: toxicity, cell-based; settings: read-out: Ratio CC50/EC50
In short: (§1)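 Selectivity index is CC50/EC50. […] EC50 came from the 2-day luciferase (RLU) readout in HIV-1-infected TZM-bl cells (mean of two assays).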

[2] = tested on: Human immunodeficiency virus 1; assay: Antiviral activity against X4 tropic Human immunodeficiency virus 1 subtype D-UG070 infected in human TZM-bl cells assessed as inhibition of virus-induced cytopathic effect after 2 days by luciferase assay; type: functional, organism-based; settings: Human immunodeficiency virus 1, subtype D-UG070, TZM-bl, 48 h
In short: (§2)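 TZM-bl cells were seeded at 1 × 10^4 per well and incubated overnight at 37 °C in 5% CO2. Medium was then replaced with HIV-1 stock for 2 h at 37 °C, and compound concentrations giving >50% viability were added. After two days, luciferase activity was read as RLU. EC50 is the mean of two independent assays, each in duplicate. Nevirapine served as positive control.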

[3] = Selectivity index, ratio of CC50 for human TZM-bl cells to EC50 for X4 tropic Human immunodeficiency virus 1 subtype D-UG070; type: toxicity, cell-based; settings: read-out: Ratio CC50/EC50; in short: as §1
[4] = Cytotoxicity in human TZM-bl cells assessed as cell viability after 48 hrs by MTT assay; type: cell-based
In short: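 TZM-bl (JC53BL-13) cells were seeded at 1 × 10^4 per well and incubated overnight at 37 °C in 5% CO2. Medium was replaced with a twofold dilution series of compound for 48 h, and viability was read by MTT absorbance. CC50 (50% cytotoxic concentration) is the mean of three independent assays, each in quadruplicate.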

[5] = tested on: Human immunodeficiency virus 1; assay: Antiviral activity against X4 tropic Human immunodeficiency virus 1 subtype B-3B infected in human TZM-bl cells assessed as inhibition of virus-induced cytopathic effect after 2 days by luciferase assay; type: functional, organism-based; settings: 48 h; in short: as §2
[6] = biological target: Human immunodeficiency virus type 1 reverse transcriptase (Human immunodeficiency virus 1) (UniProt Q72547); assay: Inhibition of biotin-dNTP labeled HIV-1 reverse transcriptase using ABST as substrate at 100 ug/ml after 1 hr by ELISA
In short: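 ELISA-format RT assay. Template/primer, biotin- and DIG-labelled dNTPs and RT enzyme in lysis buffer were incubated 1 h at 37 °C. The product was captured on streptavidin, detected with anti-DIG-peroxidase and ABTS substrate, and absorbance read at 405 nm. Activity is reported as percent inhibition of RT.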

[7] = tested on: Human immunodeficiency virus 1; assay: Antiviral activity against R5 tropic Human immunodeficiency virus 1 subtype C-VB59 infected in human TZM-bl cells assessed as inhibition of virus-induced cytopathic effect after 2 days by luciferase assay; type: functional, organism-based; settings: Human immunodeficiency virus 1, subtype C-VB59, TZM-bl, 48 h; in short: as §2
[8] = Selectivity index, ratio of CC50 for human TZM-bl cells to EC50 for X4 tropic Human immunodeficiency virus 1 subtype B-3B; type: cell-based; settings: read-out: Ratio CC50/EC50; in short: as §1
[9] = tested on: Human immunodeficiency virus 1; assay: Antiviral activity against R5 tropic Human immunodeficiency virus 1 subtype B-ADA5 infected in human TZM-bl cells assessed as inhibition of virus-induced cytopathic effect after 2 days by luciferase assay; type: functional, organism-based; settings: Human immunodeficiency virus 1, subtype B-ADA5, TZM-bl, 48 h; in short: as §2
[10] = Selectivity index, ratio of CC50 for human TZM-bl cells to EC50 for R5 tropic Human immunodeficiency virus 1 subtype C-VB59; type: toxicity, cell-based; settings: read-out: Ratio CC50/EC50; in short: as §1

SMILES | EC50 [2] | EC50 [5] | inhibition [6] | EC50 [7] | EC50 [9] | selectivity ratio [1] | selectivity ratio [3] | CC50 at 48 h [4] | selectivity ratio [8] | selectivity ratio [10]
Cc1cccc(N2C(=O)CSC2c2c(Cl)cncc2Cl)n1 (stereo not drawn) | 3.1 µg/mL (≈ 9.11 µM) | 0.65 µg/mL (≈ 1.91 µM) | 84.1% | 1.95 µg/mL (≈ 5.73 µM) | 1.64 µg/mL (≈ 4.82 µM) | 27.4 | 14.5 | 45 µg/mL (≈ 132 µM) | 69.8 | 23.1
Cc1nc(N2C(=O)CSC2c2c(Br)cncc2Br)ccc1Br (stereo not drawn) | – | 6.09 µg/mL (≈ 12 µM) | 75.9% | – | 2.52 µg/mL (≈ 4.96 µM) | 10.7 | – | 26.9 µg/mL (≈ 52.9 µM) | 4.4 | –
Cc1cc(C)nc(N2C(=O)CSC2c2c(Br)cncc2Br)c1 (stereo not drawn) | 2.1 µg/mL (≈ 4.74 µM) | 1.41 µg/mL (≈ 3.18 µM) | 62.8% | 1.59 µg/mL (≈ 3.59 µM) | 1.21 µg/mL (≈ 2.73 µM) | 41.1 | 23.7 | 49.8 µg/mL (≈ 112 µM) | 35.3 | 31.3
Cc1cc(N2C(=O)CSC2c2c(Cl)cncc2Cl)nc(C)c1Br (stereo not drawn) | – | 1.5 µg/mL (≈ 3.46 µM) | 57.4% | – | 4.8 µg/mL (≈ 11.1 µM) | 3.2 | – | 15.6 µg/mL (≈ 36 µM) | 10.4 | –
Cc1ccnc2c1NC(=O)c1cccnc1N2C1CC1 [NEVIRAPINE] | 0.05 µg/mL (≈ 0.188 µM) | 0.05 µg/mL (≈ 0.188 µM) | – | 0.05 µg/mL (≈ 0.188 µM) | 0.05 µg/mL (≈ 0.188 µM) | 1520 | 1520 | 76.1 µg/mL (≈ 286 µM) | 1520 | 1520
Cc1cc(C)nc(N2C(=O)CSC2c2c(Cl)cncc2Cl)c1 (stereo not drawn) | 1.55 µg/mL (≈ 4.38 µM) | 0.8 µg/mL (≈ 2.26 µM) | 85.3% | 1.1 µg/mL (≈ 3.11 µM) | 0.31 µg/mL (≈ 0.875 µM) | 120 | 24.1 | 37.3 µg/mL (≈ 105 µM) | 46.6 | 33.9
CC(C)(C)c1cc(N2C(=O)CSC2c2c(Cl)cccc2Cl)no1 (stereo not drawn) | 1.76 µg/mL (≈ 4.74 µM) | 1.49 µg/mL (≈ 4.01 µM) | 50.4% | 1.8 µg/mL (≈ 4.85 µM) | 2.4 µg/mL (≈ 6.46 µM) | 20 | 27.5 | 48.5 µg/mL (≈ 131 µM) | 32.6 | 26.9
Cc1cc(N2C(=O)CSC2c2c(Br)cncc2Br)nc(C)c1Br (stereo not drawn) | – | – | 62% | – | – | – | – | – | – | –
Cc1nc(N2C(=O)CSC2c2c(Cl)cncc2Cl)ccc1Br (stereo not drawn) | 8.45 µg/mL (≈ 20.2 µM) | 6.18 µg/mL (≈ 14.7 µM) | 76.6% | 6.5 µg/mL (≈ 15.5 µM) | 2.17 µg/mL (≈ 5.18 µM) | 30.7 | 7.89 | 66.7 µg/mL (≈ 159 µM) | 10.8 | 10.3
Cc1cccc(N2C(=O)CSC2c2c(Br)cncc2Br)n1 (stereo not drawn) | 5.55 µg/mL (≈ 12.9 µM) | 2.22 µg/mL (≈ 5.17 µM) | 77.6% | 2.24 µg/mL (≈ 5.22 µM) | 4.11 µg/mL (≈ 9.58 µM) | 6.5 | 4.8 | 26.7 µg/mL (≈ 62.2 µM) | 12 | 11.9
CC(C)(C)c1cc(N2C(=O)CSC2c2c(F)cccc2F)no1 (stereo not drawn) | – | 2.97 µg/mL (≈ 8.78 µM) | 71.5% | – | 2.58 µg/mL (≈ 7.62 µM) | 18 | – | 45.9 µg/mL (≈ 136 µM) | 15.5 | –

The next lines start with results.

EC50 [2] | EC50 [5] | inhibition [6] | EC50 [7] | EC50 [9] | SMILES | selectivity ratio [1] | selectivity ratio [3] | CC50 at 48 h [4] | selectivity ratio [8] | selectivity ratio [10]
1.6 µg/mL (≈ 4.51 µM) | 1.95 µg/mL (≈ 5.5 µM) | 51.1% | 2.5 µg/mL (≈ 7.05 µM) | 3.07 µg/mL (≈ 8.65 µM) | CC(C)(C)c1cc(N2C(=O)CSC2c2c(F)cccc2Cl)no1 (stereo not drawn) | 13.2 | 24.4 | 40.7 µg/mL (≈ 115 µM) | 20.8 | 16.2
1.8 µg/mL (≈ 4.61 µM) | 0.93 µg/mL (≈ 2.38 µM) | 76.5% | 0.65 µg/mL (≈ 1.67 µM) | 1.26 µg/mL (≈ 3.23 µM) | CSc1nc(Cl)cc(N2C(=O)CSC2c2c(F)cccc2Cl)n1 (stereo not drawn) | 21.4 | 15 | 27 µg/mL (≈ 69.2 µM) | 29 | 41.5
0.5 µg/mL (≈ 1.52 µM) | 0.35 µg/mL (≈ 1.06 µM) | 75.4% | 0.35 µg/mL (≈ 1.06 µM) | 0.65 µg/mL (≈ 1.97 µM) | Cc1cc(N2C(=O)CSC2c2c(Cl)cccc2Cl)no1 (stereo not drawn) | 62.3 | 81 | 40.5 µg/mL (≈ 123 µM) | 116 | 116
0.75 µg/mL (≈ 2.4 µM) | 0.67 µg/mL (≈ 2.14 µM) | 95.5% | 0.68 µg/mL (≈ 2.17 µM) | 1.06 µg/mL (≈ 3.39 µM) | Cc1cc(N2C(=O)CSC2c2c(F)cccc2Cl)no1 (stereo not drawn) | 36.3 | 51.3 | 38.5 µg/mL (≈ 123 µM) | 57.4 | 56.6
1.9 µg/mL (≈ 6.41 µM) | 1.01 µg/mL (≈ 3.41 µM) | 98.1% | 1.45 µg/mL (≈ 4.89 µM) | 1.34 µg/mL (≈ 4.52 µM) | Cc1cc(N2C(=O)CSC2c2c(F)cccc2F)no1 (stereo not drawn) | 46.8 | 33 | 62.7 µg/mL (≈ 212 µM) | 62 | 43.2
0.1 µg/mL (≈ 0.241 µM) | 0.09 µg/mL (≈ 0.216 µM) | 91.2% | 0.07 µg/mL (≈ 0.168 µM) | 0.12 µg/mL (≈ 0.289 µM) | Cc1cc(N2C(=O)CSC2c2c(F)cccc2Cl)nc(C)c1Br (stereo not drawn) | 335 | 402 | 40.2 µg/mL (≈ 96.7 µM) | 447 | 574
0.29 µg/mL (≈ 0.671 µM) | 1.04 µg/mL (≈ 2.41 µM) | 60.7% | 0.35 µg/mL (≈ 0.81 µM) | 0.85 µg/mL (≈ 1.97 µM) | Cc1cc(N2C(=O)CSC2c2c(Cl)cccc2Cl)nc(C)c1Br (stereo not drawn) | 2.9 | 8.6 | 2.5 µg/mL (≈ 5.78 µM) | 2.4 | 7.1

Reference: ChEMBL document CHEMBL1914449, “Lead optimization at C-2 and N-3 positions of thiazolidin-4-ones as HIV-1 non-nucleoside reverse transcriptase inhibitors” (Bioorg Med Chem, 2011)
